The nature of series [1]: Passive permeability of the compound in pH 7.4 PBS at 10 uM after 5 hrs by UPLC-MS/MS method based PAMPA. The format is ADME. The conditions noted are these: pH 7.4, 5 h. In short, it runs like this: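 Precoated PAMPA plate with lipid–oil–lipid trilayer filter. Compound at 10 μM in PBS pH 7.4 (≤5% DMSO) in the donor well, PBS in the acceptor well. Held 5 h at room temperature; both compartments quantified by UPLC-MS/MS. Pe calculated from peak areas; data accepted only if recovery exceeded 70%. Propranolol as control.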

Series [2] addresses T1, Von Hippel-Lindau disease tumor suppressor/Elongin B/Elongin C (Homo sapiens) (UniProt P40337+Q15370+Q15369). The experiment in a line: Binding affinity to VBC (unknown origin) assessed as dissociation rate constant at 50 uM after 160 secs at 10 degC by surface plasmon resonance assay. The format is protein-complex assay. The method, boiled down:
(§1)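 SPR on a Biacore T100 at 10 and 20 °C against VBC complex. Ligand stock 50 μM in DMSO, 2-fold serial dilutions in SPR buffer (20 mM HEPES, 150 mM NaCl, 1 mM DTT, 0.005% Tween P20, pH 7.0). Kd taken as koff/kon.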

In series [3] the target is T1, Von Hippel-Lindau disease tumor suppressor/Elongin B/Elongin C (Homo sapiens). The experiment in a line: Inhibition of VBC in human HeLa cells assessed as HIF-1alpha stabilization by measuring HIF-1alpha protein levels at 50 uM after 2 hrs by Western blot analysis. Format: cell-based. More on the design: scale not given: the % may be the effect or the level left. In short, it runs like this: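 HeLa (ATCC) grown in DMEM with 10% FBS, L-glutamine and penicillin/streptomycin at 37 °C; mycoplasma-tested. Treated 2 h in fresh medium, 1% DMSO as vehicle control. Lysed in RIPA buffer with protease inhibitors, SDS-PAGE, nitrocellulose blot. Anti-HIF-1α probed with β-actin as loading control, IRDye 800CW secondary for detection. Levels normalized to a reference VHL inhibitor.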

Series [4] shares this target. Put plainly: Binding affinity to VBC (unknown origin) assessed as association rate constant at 50 uM after 60 secs at 10 degC by surface plasmon resonance assay. The format is protein-complex assay. The method, boiled down: as §1
Series [5] deals with HeLa. The experiment in a line: Antiproliferative activity against human HeLa cells assessed as reduction in colony formation at 150 uM incubated for 24 hrs by crystal violet staining based assay. Format: cell-based. In short, it runs like this:
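HeLa cells, 500–2000 per well, seeded one day before exposure to 150 μM compound; 1% DMSO as vehicle control. Medium replaced after 24 h treatment, then grown a further week. Stained with 0.005% crystal violet in 25% methanol for 10 min at room temperature. Colonies counted on scanned plates.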

Series [6] is described as follows: Half life in plasma (unknown origin) at pH 7.4 at 50 uM up to 180 mins by UPLC-MS/MS analysis. Format: ADME, cell-free. The method, boiled down:
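Compound at 50 μM incubated at 37 °C in prewarmed plasma buffered to pH 7.4 (70:30 plasma to buffer). Aliquots were taken at 0, 30, 60, 120 and 180 min and quenched in acetonitrile with donepezil internal standard. Samples were centrifuged and analysed by UPLC-MS/MS. The rate constant was fitted as exponential decay of the compound/internal standard peak-area ratio.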

Series [7] is described as follows: Chromatographic hydrophobicity index, log D of the compound at pH 7.4 by HPLC analysis. Format: physicochemical. Conditions: buffer. The method, boiled down:
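DMSO stocks (10 mM) diluted to 0.25 mM in 50:50 acetonitrile:water. Run on C18 HPLC at 20 °C, 1 mL/min. Mobile phase 10 mM ammonium acetate pH 7.4 with an acetonitrile gradient. Retention times calibrated against a standard mix of eleven reference compounds, then converted to CHIlogD.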

A short description of series [8]: Intrinsic clearance in CD1 mouse liver microsomes at 0.5 uM up to 30 mins by UPLC-MS/MS analysis. Conditions: 0.5 h. Format: ADME, microsome. In short, it runs like this: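 Compound at 0.5 μM with female CD1 mouse liver microsomes (0.5 mg/mL) in 50 mM potassium phosphate pH 7.4, started with excess NADPH. Samples quenched in acetonitrile at 0, 3, 6, 9, 15 and 30 min; UPLC-MS/MS against internal standard. Decay rate constant converted to CLi assuming 52.5 mg microsomal protein/g liver. Verapamil as assay control.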

In series [9] the test system is HeLa. Put plainly: Antiproliferative activity against human HeLa cells assessed as reduction in cell proliferation at 150 uM incubated for 24 to 72 hrs by haemocytometry. The format is cell-based.
Series [10] has as its target T1, Von Hippel-Lindau disease tumor suppressor/Elongin B/Elongin C (Homo sapiens). Put plainly: Inhibition of VBC in human HeLa cells expressing HRE-luciferase reporter gene assessed as reduction in HIF transcriptional activity at 1 to 250 uM after 24 hrs by luciferase reporter gene assay. The format is cell-based.
The target is the same in series [11].
For series [12] the target is unchanged. The source holds these as a separate data set.
Series [13] shares this target. Put plainly: Binding affinity to VBC (unknown origin) assessed as dissociation rate constant at 50 uM after 160 secs at 20 degC by surface plasmon resonance assay. The format is protein-complex assay. The method, boiled down: as §1

The structures appear in SMILES notation. Active and inactive are the calls of the source. No cut-off for these calls is given here.

T1 sequence (P40337 whole entry, looked up): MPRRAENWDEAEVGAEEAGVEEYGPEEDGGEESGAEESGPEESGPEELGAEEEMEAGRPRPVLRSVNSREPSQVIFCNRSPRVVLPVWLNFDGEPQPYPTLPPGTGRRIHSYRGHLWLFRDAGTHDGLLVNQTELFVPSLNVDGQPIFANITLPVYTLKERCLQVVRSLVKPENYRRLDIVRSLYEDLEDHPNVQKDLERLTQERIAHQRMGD
T1 sequence (Q15369 whole entry, looked up): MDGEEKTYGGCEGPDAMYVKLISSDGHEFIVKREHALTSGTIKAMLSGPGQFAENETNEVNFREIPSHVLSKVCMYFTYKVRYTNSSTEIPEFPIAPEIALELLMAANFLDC
T1 sequence (Q15370 whole entry, looked up): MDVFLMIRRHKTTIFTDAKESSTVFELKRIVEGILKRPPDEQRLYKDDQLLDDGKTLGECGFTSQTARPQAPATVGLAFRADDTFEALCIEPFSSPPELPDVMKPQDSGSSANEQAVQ

`Cc1ncsc1-c1ccc(CNC(=O)[C@@H]2C[C@@H](O)CN2C(=O)[C@@H](NC(=O)C2(F)CC2)C(C)(C)C)cc1` yielded a permeability in [1] of 2.71 ×10⁻⁶ cm/s. For the same compound, the K in [2] was 0.058 s⁻¹; in [4] it was 2.4 ×10⁶ /M/s; in series [13] it was 0.098 s⁻¹. For the same compound, the Activity in [3] is 175%; in the series on HeLa [5] it was “Toxic”; with HeLa [9], “Toxic”. Besides, the half-life at 50 µM in series [6] was over 3 h. Also, in series [7], the chromatographic logD is 1.63. Moreover, in series [8], the “intrinsic clearance (CLint)” value worked out at 2.9 mL/min/g. Moreover, the inhibition entry in series [10] was “Active”. In addition, the T1/2 in series [11] is 7.07 s; in series [12] it was 11.9 s.

(Values after ChEMBL document CHEMBL4219039, “Group-Based Optimization of Potent and Cell-Active Inhibitors of the von Hippel-Lindau (VHL) E3 Ubiquitin Ligase: Structure-Activity Relationships Leading to the Chemical Probe …” (J Med Chem, 2018).)
